# High-throughput results as filed in PubChem.
# Hsp90 block: displaces geldanamycin probe from tumor Hsp90; 0.35% of 64,000 active; P07900; inhibition, % at 30 µM; NCI-N417 lysate Hsp90, Cy3B-geldanamycin FP displacement;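 active = inhibition above 50%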;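 note: 0% = tracer plus lysate wells and 100% = tracer alone without lysate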
# Jurkat viability: cytotoxicity toward Jurkat cells; Jurkat E6.1 viability, ATP luminescence, 48 h; inhibition, % at 4 µM; 1.2% of 56,000 active; AID 463;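 active = inhibition above the mean inhibition of all tested compounds plus 3 SD, cut at about 28% in these data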
# HER2 expr 66K: inhibitors of human Her2 kinase expression | HER2 level % of control, % at 10 µM | SKBR-3 HER2 protein level, AlphaScreen, 18-24 h; hits give low values | 0.69% of 65,000 active | P04626;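 active = HER2 level under 5% of the carrier-only control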;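 note: 100% = DMSO carrier and 0% = 500 nM PU-H71 HSP90 inhibitor; lower value means stronger loss of Her2 protein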
# JNK3 inh: JNK3 (human) kinase inhibition; purified JNK3 kinase activity, HTS; AID 746; P53779; inhibition, % at 8 µM; 0.61% of 60,000 active; in the data active = inhibition above about 17%;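 note: 0% = DMSO and 100% = reference inhibitor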
# Target sequence (P53779 whole entry, looked up): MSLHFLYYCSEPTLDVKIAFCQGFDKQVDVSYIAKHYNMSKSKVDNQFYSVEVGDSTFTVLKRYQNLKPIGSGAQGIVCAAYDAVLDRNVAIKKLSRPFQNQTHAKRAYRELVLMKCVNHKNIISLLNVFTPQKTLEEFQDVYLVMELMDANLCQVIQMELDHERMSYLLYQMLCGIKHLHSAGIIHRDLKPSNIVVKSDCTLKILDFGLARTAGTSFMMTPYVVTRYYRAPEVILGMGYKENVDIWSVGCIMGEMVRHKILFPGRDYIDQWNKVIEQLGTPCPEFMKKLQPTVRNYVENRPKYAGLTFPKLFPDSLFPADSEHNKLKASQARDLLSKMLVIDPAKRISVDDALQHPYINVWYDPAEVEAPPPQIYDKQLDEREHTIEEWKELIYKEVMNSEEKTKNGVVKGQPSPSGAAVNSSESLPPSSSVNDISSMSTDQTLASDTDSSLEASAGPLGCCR
# HEK293 NFkB inh: inhibitors of the PMA/ionomycin-induced NF-kB reporter in HEK293 cells. HEK-293 NF-kB luciferase reporter, luminescence. inhibition, % at 3 µM. 0.21% of 62,000 active. AID 465;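 active = inhibition above the mean of all tested compounds plus 3 SD, cut at about 40% in these data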;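 note: 0% = stimulated DMSO wells and 100% = 10 µM reference inhibitor 5653914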
#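 System: NF-kB luciferase reporter HEK-293 cells | Replication: Single test | Control set: DMSO vs reference inhibitor | Evaluation: % inhibition | Schedule: 1 h pretreatment, 16 h stimulation, 37 °C | Probe or stimulus: PMA with ionomycin | Compound dosing: One dose, 3 µM | Detection: Luciferase luminescence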
# AP ELISA ortho: alternative pathway complement inhibition, orthogonal assay; Human serum alternative complement pathway, LPS-coated ELISA, C3 deposition; tested in compound mixtures; 0.08% of 62,000 active; inhibition, % at 5 µM; AID 1235;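 active = inhibition above 30% in each of the two pooled mixtures holding the compound, so the lower value exceeds 30%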;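 note: 0% = serum in Mg-EGTA without compound and 100% = EDTA serum blank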
#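 Medium: diluted human serum in Mg2+-EGTA GVB++. Assay system: human serum complement alternative pathway, C3 deposition onto LPS. Also added: Plate-bound LPS. Technique: Anti-C3 ELISA, OD 450 nm. Measure: percent inhibition. Incubation: 1 h at 37 °C. Dosing: 5 µM each compound, pools of ten, 50 µM per pool.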
# Active calls of the source: *; / = no result shown. An excerpt weighted towards active compounds, which were near 2.5% of everything screened.
SMILES,Hsp90 block,Jurkat viability,HER2 expr 66K,JNK3 inh,HEK293 NFkB inh,AP ELISA ortho
COC(=O)c1sc(N)c(C(=O)OC)c1COC(=O)c1c(C)noc1C,-3,94*,70,-6,21,-8
COc1cc(NCCCCN)c2ncccc2c1,27,/,/,/,/,/
CCCCNC(=O)OC1CCS(=O)(=O)C1 (stereo unspecified),0,3,131,4,13,11
CCOc1ccc2nc(-c3ccccc3)[nH]c2c1,-1,76*,60,-2,-32,0
CC(C)N=C(NC#N)SCc1ccc(F)cc1,-1,-13,116,-3,-4,2
CC(C)OCCCNc1ncnc2c1[nH]c1ccccc12,-10,67*,72,1,14,-4
O=C(c1ccc(Cl)cc1)N1CCCCC(Sc2nnc(-c3ccc4c(c3)OCO4)o2)C1=O (stereo unspecified),-5,2,88,1,76*,-9
CCN=C(NCC)SC1CC(=O)N(c2cccc(OCC)c2)C1=O (stereo unspecified),0,0,67,9,12,22
COc1ccc(OC)c(NS(=O)(=O)c2ccc(N3CCCC3=O)cc2)c1,0,/,56,1,/,/
COc1ccc(NC(=O)c2ccco2)cc1NC(=O)c1cccnc1,-8,7,82,-5,7,13
COc1cccc2sc(Nc3nnc(-c4cccs4)o3)nc12,3,47*,67,-4,-57,20
CC(C)Oc1cc(O)c2c(=O)c(-c3ccc(O)cc3)coc2c1,-5,99*,82,-1,-52,11
COc1ccc(C2C(C#N)=C(N)OC(C(C)(C)C)=C2C#N)cc1OC (stereo unspecified),-1,2,138,2,-5,9
NC/C=C/C(=O)O,-2,/,/,/,/,/
CC(C)Oc1ccc(CNC2CCOC(C)(C)C2)cc1 (stereo unspecified),-2,5,124,9,14,-3
O=c1c2ccccc2c2ccccc2c(=O)n1Cc1ccco1,-2,-3,99,4,12,-18
COc1ccc(-c2nc(N)ncc2-c2csc(C)n2)c(O)c1,10,1,107,-2,4,-18
CN1CCN(c2ccc(Cl)cc2NC(=O)c2ccc(S(=O)(=O)N3CCCCCC3)cc2)CC1,0,-6,-6.0*,-6,10,6
COc1ccc(CC(=O)Nc2nc(C)cs2)cc1OC,1,37*,95,32*,2,6
CC(=O)NC(Cc1c[nH]c2ccccc12)C(=O)OCC(=O)Nc1ccc2c(c1)OCO2 (stereo unspecified),0,-8,-33*,-4,12,-15
Cc1csc(NC(=O)c2sc3nc(-c4cccs4)ccc3c2N)n1,-3,-7,58,4,54*,3
CC1CN(S(=O)(=O)c2ccc(NC(=O)c3cc(-c4ccccc4O)n[nH]3)cc2)CC(C)O1 (stereo unspecified),5,54*,18,5,3,10
CN1C2CCC1CC(NC(=O)c1nn(C)c3ccccc13)C2 (stereo unspecified),-2,/,/,/,/,/
CCCCOc1ccccc1C1CC(=O)NC2=C1C(=O)CCC2 (stereo unspecified),0,74*,79,-5,18,0
Cc1nc(-c2c(-c3ccc(O)cc3O)noc2C(F)(F)F)cs1,74*,/,55,-1,/,/
SMILES,Hsp90 block,Jurkat viability,HER2 expr 66K,JNK3 inh,HEK293 NFkB inh,AP ELISA ortho
CC(C)(C)Sc1nc(O)cc(=O)[nH]1,-2,-2,85,5,25,34*
CCN(C1CCCCC1)S(=O)(=O)c1ccc(S(=O)(=O)NCCc2ccncc2)cc1,3,-1,78,0,14,-16
Cc1[nH]nc2c1C(C1CC=CCC1)C(C#N)=C(N)O2 (stereo unspecified),-2,8,-10*,0,7,12
CC(=O)Oc1ccc(Oc2ccc(-c3noc(C)n3)cc2)cc1,-7,34*,92,-7,-7,18
COc1ccc(C2=Nn3c(nnc3-c3ccccc3OC)SC2)cc1OC,1,99*,73,13,47*,4
O=C(Nc1nc2ccc(S(=O)(=O)N3CCCC3)cc2s1)C1CCCCC1,-3,93*,85,2,10,1
CN1CCN(S(=O)(=O)c2ccc(NC(=O)c3cccc(S(=O)(=O)N4CCCC4)c3)cc2)CC1,-2,8,87,1,0,18
Cc1ccc(C)n1-c1ccc(-c2nnco2)cc1,-4,10,90,-3,9,6
CCc1ccc(NC(=O)N(CCN2CCOCC2)C2CCN(C(C)=O)CC2)cc1,-3,6,-27*,12,6,20
O=C(CN1CCC(c2nc3ccccc3s2)CC1)NCc1cccs1,-4,28*,-13*,3,10,-3
CC(C)[C@@H]1NC(=O)[C@H](CCCCN)NC(=O)[C@@H](Cc2c[nH]c3ccccc23)NC(=O)[C@H](Cc2ccc(O)cc2)NC(=O)[C@H](C)N(C)C(=O)[C@H](Cc2ccccc2)NC1=O,-3,/,/,/,/,/
O=C(NCc1ccc(F)cc1)N[C@@H](Cc1ccccc1)C(=O)O,0,1,118,-3,2,-12
COc1cc(NCCCCCN2C(=O)c3ccccc3C2=O)c2ncccc2c1,2,/,/,/,/,/
COc1ccc(/C=N/n2c(SC)nnc2-c2ccccc2)c(OC)c1OC,0,68*,94,0,-2,12
CN(C)C=Nc1nonc1-c1ncn[nH]1,-1,-6,116,2,4,1
CCn1c(C(C)NC(C)=O)nc2ccccc21 (stereo unspecified),-7,-3,81,31*,3,4
CCOC(=O)c1cnc2ccc(Cl)cc2c1N1CCN(C)CC1,-11,5,127,32*,6,14
CC(=O)c1sc(NC(=O)C=C(C)C)nc1C,-2,-4,95,1,3,13
COc1cc2c(=O)n(-c3ccc(C)cc3)c(=O)n(CC(=O)c3ccc4c(c3)OCO4)c2cc1OC,4,-1,97,-4,-8,16
O=C(c1ccccc1)N1CCCC(C(=O)N2CCCCCC2)C1 (stereo unspecified),1,-6,121,-1,24,-4
C=CCn1c2ccccc2c2nnc(SCc3ccc4nonc4c3)nc21,-4,4,74,-1,14,16
Cc1cc(SCC(N)=O)nc(SCC(=O)c2ccccc2)n1,91*,8,99,-1,8,6
COc1ccccc1NC(=O)Nc1nc(-c2cccnc2)nc2ccccc12,0,/,/,/,/,/
CCOC(=O)c1cnc2ccc(OCC)cc2c1N1CCN(C)CC1,-2,2,54,8,21,15
